Results on 17 molecules are retold here after ChEMBL document CHEMBL1125756, “Synthesis and antiarrhythmic activity of alpha-[(diarylmethoxy)methyl]-1-piperidineethanols” (1991).

Some results are limits rather than exact numbers.

Test [1] deals with Canis familiaris. In words: Percent of normal beats 1 hr after 5 mg/kg given over 5 min by i.v. infusion. Format: functional, Canis lupus familiaris. Particulars: route intravenous. The gist of the method: (§1)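 Coronary-artery-ligated dogs with ventricular arrhythmias received 5 mg/kg iv in 10–20 mL isotonic saline, infused over 5 min. Limb lead II ECG was monitored continuously for up to 6 h or until activity ended. Percent normal sinus beats was scored at control, end of dose, 20 min and 1 h. Results are mean ± SEM for n≥3 and mean ± SD for n=2.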

In test [2] the test system is Canis familiaris. In words: Percent of normal beats 20 min after 5 mg/kg given over 5 min by i.v. infusion. Format: functional, Canis lupus familiaris. To be noted: route intravenous. In a few lines: as §1
For test [3], the system named is Canis familiaris. Put plainly: Percent of normal beats after 5 mg/kg given over 5 min by i.v. infusion. Type of test: functional, Canis lupus familiaris. To be noted: route intravenous. In a few lines: as §1
Test [4] relates to Canis familiaris. In words: Activity rating following 5 mg/kg i.v. administration. To be noted: route intravenous.
For test [5], the system named is Canis familiaris. Put plainly: […] 20 min after a dose of 5 mg/kg given intravenously over a 5-min period in normal dogs. Type of test: functional, Canis lupus familiaris. Particulars: route intravenous.
Test [6] deals with Canis familiaris. In words: […] 1 h after a dose of 5 mg/kg given intravenously over a 5-min period in normal dogs. Format: functional, Canis lupus familiaris. To be noted: route intravenous.
The subject of test [7] is Canis familiaris. Put plainly: Degree of tachycardia in conscious normal dogs. Type of test: functional, Canis lupus familiaris. In a few lines: (§2)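 Conscious normal dogs, trained to sit quietly while sling-restrained, received 5 mg/kg iv over 5 min, as in the ligated-dog protocol. Heart rate came from continuous limb lead II ECG at control, end of dose, 20 min and 1 h. Dogs above 140 beats/min were followed until the rate fell to 140. Degree was graded severe ≥200, moderate 160–199, slight <160 with a rise ≥20, none ≤20 change. Duration was graded long >2 h, moderate 0.5–2 h, short <0.5 h.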

For test [8], the system named is Canis familiaris. In words: […] at the end of the dose.(5 mg/kg was given intravenously over a 5-min period in normal dogs.). Type of test: functional, Canis lupus familiaris.
For test [9], the system named is Canis familiaris. In words: Period of tachycardiac effect in conscious normal dogs; 0.5-2. Type of test: functional, Canis lupus familiaris. The gist of the method:
as §2

Test [10] relates to Canis familiaris. Put plainly: Degree of tachycardia in conscious normal dogs; 160-199. Format: functional, Canis lupus familiaris. In a few lines:
(§3)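 Conscious normal dogs, trained to sit quietly while sling restrained, were given 5 mg/kg iv as an infusion over 5 min in isotonic saline. Heart rate came from continuous limb lead II ECG during a control period, at end of dose, and at 20 min and 1 h. Degree bands were ≥200, 160–199, and <160 beats/min after a rise of ≥20. Duration bands were >2 h, 0.5–2 h and <0.5 h. Two dogs were used.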

Test [11] has as its system Canis familiaris. Put plainly: Period of tachycardiac effect in conscious normal dogs. Format: functional, Canis lupus familiaris. In a few lines: as §3
Test [12] concerns Canis familiaris. In words: […] 1 h after a dose of 5 mg/kg given intravenously over a 5-min period […]. Type of test: functional, Canis lupus familiaris. To be noted: route intravenous. The gist of the method: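 Dogs with coronary artery ligation and ventricular arrhythmia received 5 mg/kg iv in 10–20 mL isotonic saline, infused over 5 min. Limb lead II ECG was monitored continuously for up to 6 h. Percent normal sinus beats was scored at control, at end of dose, and at 20 min and 1 h. Values are mean ± SEM for three or more animals and mean ± SD for two.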

The subject of test [13] is Canis familiaris. Put plainly: Degree of tachycardiac effect in conscious normal dogs.

`Cc1ccccc1C(OCC(O)CN1CCCCC1)c1ccccc1C.O=C(O)C(=O)O` (configuration not stated): the Normal beats is on record as 16% in the test with Canis familiaris [1], 31% in the test with Canis familiaris [2] and 79% in the test on Canis familiaris [3]. This molecule also yielded an Activity rating in the test on Canis familiaris [4] of 21.

Take `Cc1ccccc1C(OCC(O)CN1CCCCC1C)c1ccccc1C.O=C(O)C(=O)O` (configuration not stated): the values for the Normal beats in the test on Canis familiaris [1], in the test with Canis familiaris [2] and in the test with Canis familiaris [3] were 24%, 44% and 49%, respectively. This molecule also displayed an Activity rating in the test with Canis familiaris [4] of 36.

As to `CC1CCC(C)N1CC(O)COC(c1ccccc1)c1ccccc1` (configuration not stated), the Heart rate in the test on Canis familiaris [5] is 117 beats min-1; in the test on Canis familiaris [6], 102 beats min-1; with Canis familiaris [8], 140 beats min-1. The Normal beats in the test on Canis familiaris [1] stood at 12%; in the test on Canis familiaris [2], 39%; in the test with Canis familiaris [3] it was 96%. The Rating in the test on Canis familiaris [7] was less than 160 beats min-1; in the test with Canis familiaris [9], 0.5 h. The molecule also displayed an Activity rating in the test with Canis familiaris [4] of 36.

`C[N+](C)(C)CC(O)COC(c1ccccc1)c1ccccc1` (configuration not stated): the Heart rate in the test with Canis familiaris [5] is 135 beats min-1; in the test with Canis familiaris [6], 118 beats min-1; in the test on Canis familiaris [8], 242 beats min-1. Besides, the figures for the Normal beats in the test on Canis familiaris [1], with Canis familiaris [2] and with Canis familiaris [3] were 0%, 1% and 52%, respectively. Also, the values for the Rating with Canis familiaris [7] and in the test on Canis familiaris [9] were more than 200 beats min-1 and 0.5 h, respectively. In the test with Canis familiaris [4], this molecule registered an Activity rating of 9.

As for `CC1CCCC(C)[N+]1(C)CC(O)COC(c1ccccc1)c1ccccc1.[Cl-]` (configuration not stated), the Rating was 160 beats min-1 with Canis familiaris [10] and less than 0.5 h in the test on Canis familiaris [11]. The results for the Heart rate in the test on Canis familiaris [5], in the test on Canis familiaris [6] and in the test on Canis familiaris [8] were 152 beats min-1, 101 beats min-1 and 167 beats min-1, respectively. In addition, the results for the Normal beats in the test on Canis familiaris [1], with Canis familiaris [2] and in the test with Canis familiaris [3] were 28%, 33% and 15%, respectively. Moreover, in the test with Canis familiaris [4], the Activity rating is given as 15.

As to `CC(OCC(O)CN1C(C)CCCC1C)c1ccccc1` (configuration not stated), the Heart rate in the test on Canis familiaris [5] is 101 beats min-1; in the test on Canis familiaris [6] it was 144 beats min-1; with Canis familiaris [8], 156 beats min-1. Further, the Normal beats in the test on Canis familiaris [1] is listed as 11%; in the test with Canis familiaris [2], 16%; in the test with Canis familiaris [3], 62%. For the same molecule, the Rating is less than 160 beats min-1 in the test with Canis familiaris [7] and more than 2 h in the test with Canis familiaris [11]. This molecule yielded an Activity rating with Canis familiaris [4] of 13.

`CC1CCCC(C)N1CC(O)CSC(c1ccccc1)c1ccccc1` (configuration not stated): the Rating in the test with Canis familiaris [10] is 160 beats min-1; with Canis familiaris [11] it was less than 0.5 h. For the same molecule, the figures for the Heart rate in the test on Canis familiaris [5], in the test with Canis familiaris [12] and in the test with Canis familiaris [8] were 148 beats min-1, 148 beats min-1 and 185 beats min-1, respectively. For the same molecule, the values for the Normal beats in the test on Canis familiaris [1], in the test with Canis familiaris [2] and in the test on Canis familiaris [3] were 42%, 49% and 95%, respectively. Moreover, the Activity rating with Canis familiaris [4] was found to be 51.

As to `Cc1ccccc1C(OCC(O)CN1C(C)CCCC1C)c1ccccc1` (configuration not stated), the figures for the Rating in the test on Canis familiaris [10] and in the test with Canis familiaris [9] were 160 beats min-1 and 0.5 h, respectively. In addition, the figures for the Heart rate in the test on Canis familiaris [5], in the test with Canis familiaris [6] and with Canis familiaris [8] were 153 beats min-1, 134 beats min-1 and 153 beats min-1, respectively. For the same molecule, the Normal beats with Canis familiaris [1] turned out to be 81%; with Canis familiaris [2] it was 71%; in the test with Canis familiaris [3], 87%. The molecule also came in with an Activity rating in the test with Canis familiaris [4] of 68.

As for `CC1CCCC(C)N1CC(O)COC(c1ccccc1)c1ccccc1` (configuration not stated), the Rating with Canis familiaris [10] came to 160 beats min-1; in the test on Canis familiaris [9], 0.5 h. In addition, the Heart rate with Canis familiaris [5] came to 171 beats min-1; in the test on Canis familiaris [6], 150 beats min-1; in the test with Canis familiaris [8], 172 beats min-1. Also, the Normal beats was 53% in the test with Canis familiaris [1], 67% in the test on Canis familiaris [2] and 88% in the test with Canis familiaris [3]. In the test on Canis familiaris [4], the Activity rating stood at 56.

For `Cc1ccccc1C(OCC(O)CN1C(C)CCCC1C)c1ccccc1C` (configuration not stated), the Heart rate with Canis familiaris [5] turned out to be 113 beats min-1; in the test with Canis familiaris [6] it was 142 beats min-1; in the test on Canis familiaris [8] it was 153 beats min-1. Besides, the Normal beats worked out at 50% with Canis familiaris [1], 68% with Canis familiaris [2] and 87% with Canis familiaris [3]. Further, the Rating in the test with Canis familiaris [7] was less than 160 beats min-1; with Canis familiaris [11], less than 0.5 h. Also, the Activity rating in the test with Canis familiaris [4] was found to be 51.

Take `Cc1cccc(C)c1C(OCC(O)CN1C(C)CCCC1C)c1c(C)cccc1C` (configuration not stated): the Normal beats in the test on Canis familiaris [1] was 54%; in the test with Canis familiaris [2] it was 76%; in the test on Canis familiaris [3] it was 49%. Further, in the test with Canis familiaris [4], the Activity rating was 47.

With `COc1ccccc1C(OCC(O)CN1C(C)CCCC1C)c1ccccc1OC` (configuration not stated), the results for the Heart rate in the test with Canis familiaris [5], with Canis familiaris [6] and with Canis familiaris [8] were 232 beats min-1, 232 beats min-1 and 234 beats min-1, respectively. Further, the values for the Normal beats in the test with Canis familiaris [1], in the test with Canis familiaris [2] and in the test with Canis familiaris [3] were 33%, 62% and 100%, respectively. In addition, the values for the Rating in the test with Canis familiaris [7] and in the test on Canis familiaris [11] were more than 200 beats min-1 and more than 2 h, respectively. The molecule further returned an Activity rating in the test on Canis familiaris [4] of 57.

Regarding `Cc1cccc(C)c1C(OCC(O)CN1C(C)CCCC1C)c1ccccc1` (configuration not stated), the Normal beats turned out to be 16% with Canis familiaris [1], 19% in the test with Canis familiaris [2] and 60% in the test on Canis familiaris [3]. In addition, the Activity rating with Canis familiaris [4] is 8.

As for `CCN(CC)CC(=O)Nc1c(C)cccc1C.Cl`, the Normal beats in the test on Canis familiaris [1] was found to be 9%; with Canis familiaris [2], 23%; in the test with Canis familiaris [3], 86%. For the same molecule, the Activity rating with Canis familiaris [4] amounted to 20.

Take `CN(C)CC(O)COC(c1ccccc1)c1ccccc1.Cl` (configuration not stated): the Heart rate in the test with Canis familiaris [5] came out at 115 beats min-1; in the test on Canis familiaris [6], 110 beats min-1; with Canis familiaris [8] it was 121 beats min-1. The Normal beats in the test on Canis familiaris [1] is given as 15%; in the test on Canis familiaris [2], 25%; with Canis familiaris [3], 61%. In addition, the Rating in the test with Canis familiaris [13] was less than 20 beats min-1. Further, the Activity rating with Canis familiaris [4] was determined as 19.

In the case of `CC1CCCC(C)N1CC(O)CNC(c1ccccc1)c1ccccc1.Cl.Cl` (configuration not stated), the Heart rate was found to be 132 beats min-1 in the test on Canis familiaris [5], 122 beats min-1 with Canis familiaris [6] and 141 beats min-1 in the test with Canis familiaris [8]. The Normal beats with Canis familiaris [1] turned out to be 30%; in the test on Canis familiaris [2], 47%; in the test with Canis familiaris [3] it was 92%. Moreover, the Rating in the test with Canis familiaris [7] was less than 160 beats min-1; in the test on Canis familiaris [11] it was less than 0.5 h. For the same molecule, the Activity rating in the test on Canis familiaris [4] turned out to be 44.

With `CCN(CC)CCNC(=O)c1ccc(N)cc1.Cl` [PROCAINAMIDE HYDROCHLORIDE], the Normal beats in the test with Canis familiaris [1] turned out to be 34%; in the test with Canis familiaris [2], 66%; with Canis familiaris [3], 72%. Besides, the Activity rating in the test on Canis familiaris [4] was 52.
